# Rows were chosen to be rich in hits. Some 2.9% of all compounds tested hit in one or more screens of this group.
# Kir21 block = blocks the mouse Kir2.1 inward-rectifier potassium channel. P35561. HEK293-Kir2.1, FluxOR thallium flux fluorescence; active compounds read low. B-score at 10 µM. hit rate 0.85% among 310,000;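 active = fluorescence ratio B-score at or below minus 3 SD of library scores, with starting-brightness B-score within 2 SD, cut at about -4.2 in these data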;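 also: channel flux triggered by added potassium and thallium sulfate stimulus; B-score of peak minus minimum fluorescence over baseline after thallium stimulus; more negative B-score means stronger Kir2.1 block with less thallium influx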
# TRPC4 block = blocks the mouse TRPC4 cation channel; Q9QUQ5; hit rate 0.39% among 300,000; AID 2247; HEK293 TRPC4beta/mu-opioid, DAMGO-evoked Fluo4 calcium flux; active compounds read low; B-score at 10 µM;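 active = B-score over 3 SD under the library average, no early fluorescence shift, positive overall ratio signal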
#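 Material: HEK293 cells with stable TRPC4beta plus mu-opioid receptor expression; probe or stimulus: DAMGO in two steps, submaximal then maximal; technique: Fluo4 calcium fluorescence by kinetic imaging, 5 s 1 Hz baseline; measure: integrated fluorescence ratio relative to baseline, converted to per-well B score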
# TRPC4 act = activators of mouse TRPC4 channel; Q9QUQ5; B-score at 10 µM; hit rate 0.49% among 310,000; HEK293 TRPC4beta/mu-opioid, Fluo4 calcium fluorescence; active compounds read high;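 active = B-score above 5 SD of library B-scores, and initial fluorescence ratio not above library mean plus 5 SD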;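 also: positive B-score marks a calcium rise read as TRPC4 activation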
#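 Assay system – TRPC4beta and mu-opioid receptor HEK293 stable cells · Measured by – Fluo4 fluorescence, kinetic · Schedule – dye loading 45 min room temperature, 110 s kinetic read · Read-out – B-scored integrated calcium fluorescence ratio · Controls – buffer and maximal DAMGO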
# TRPC6 activator = activates the mouse TRPC6 cation channel | hit rate 0.13% among 310,000 | HEK293-TRPC6 membrane potential dye fluorescence; active compounds read high | B-score at 10 µM | Q61143;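 active = B-score of the integrated fluorescence ratio above library mean plus 3 SD, and starting fluorescence ratio within library mean plus 5 SD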;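 also: higher score means more depolarization so channel activation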
# Target sequence (Q61143 whole entry, looked up): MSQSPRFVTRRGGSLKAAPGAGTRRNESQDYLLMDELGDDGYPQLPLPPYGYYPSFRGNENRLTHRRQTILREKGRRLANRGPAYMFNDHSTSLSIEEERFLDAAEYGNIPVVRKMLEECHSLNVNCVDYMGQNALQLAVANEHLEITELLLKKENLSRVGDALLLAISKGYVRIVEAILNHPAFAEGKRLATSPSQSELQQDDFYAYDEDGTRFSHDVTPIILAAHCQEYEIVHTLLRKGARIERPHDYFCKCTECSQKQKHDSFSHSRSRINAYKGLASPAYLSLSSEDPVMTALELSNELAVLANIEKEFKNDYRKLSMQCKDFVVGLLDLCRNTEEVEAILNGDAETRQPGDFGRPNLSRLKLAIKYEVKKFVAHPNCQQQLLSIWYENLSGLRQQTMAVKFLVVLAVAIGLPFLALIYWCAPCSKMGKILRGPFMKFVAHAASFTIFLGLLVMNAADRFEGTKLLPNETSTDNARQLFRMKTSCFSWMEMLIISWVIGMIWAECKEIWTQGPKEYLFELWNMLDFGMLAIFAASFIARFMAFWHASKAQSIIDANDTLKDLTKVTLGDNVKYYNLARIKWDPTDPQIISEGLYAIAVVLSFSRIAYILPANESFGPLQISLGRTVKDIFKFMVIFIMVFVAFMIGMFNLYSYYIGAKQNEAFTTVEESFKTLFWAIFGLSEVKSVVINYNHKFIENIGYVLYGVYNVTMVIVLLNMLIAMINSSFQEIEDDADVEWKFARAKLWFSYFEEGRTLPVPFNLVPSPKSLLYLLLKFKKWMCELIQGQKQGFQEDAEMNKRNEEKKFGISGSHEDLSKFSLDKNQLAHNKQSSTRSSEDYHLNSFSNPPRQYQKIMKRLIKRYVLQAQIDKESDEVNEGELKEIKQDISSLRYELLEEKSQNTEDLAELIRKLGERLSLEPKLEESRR
# TRPC6 inhibitor = blocks the mouse TRPC6 cation channel. Q61143. HEK293-TRPC6, membrane potential dye, ACh-evoked depolarization; active compounds read low. B-score at 10 µM. hit rate 1.1% among 310,000. AID 2553;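 active = B-score under library mean minus 3 SD, initial fluorescence not abnormally high, positive integrated signal ratio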;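 also: B-score derived from integrated fluorescence ratio over the kinetic read; more negative B-score means stronger inhibition of depolarization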
# TRPC4 PAM = allosteric potentiators of mouse TRPC4 channel. Q9QUQ5. HEK293 TRPC4beta/mu-opioid, DAMGO EC20, Fluo-4 Ca2+ flux; active compounds read high. B-score at 10 µM. hit rate 0.42% among 310,000. AID 2227;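 active = B-score of calcium response area above 5 SD of library B-scores, with initial fluorescence ratio within 5 SD of library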;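 also: B-score of integrated fluorescence ratio over time as area under calcium response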
# TRPC4 spec 2 = mouse TRPC4 off-target activity of TRPC6 inhibitors, second screen | HEK293 TRPC4/MOR, membrane potential dye fluorescence; channel activated by saturating DAMGO dose | hit rate 42% among 920 | AID 2776 | shares compounds with TRPC6 inhibitor | inhibition, % at 10 µM;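 active = compounds whose fluorescence signal differed from control wells by over 3 SD, either direction, in both duplicate plates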
# TRPC4 spec = mouse TRPC4 off-target activity of TRPC6 inhibitors; AID 2777; shares compounds with TRPC6 inhibitor; hit rate 61% among 920; activity change, negative = inhibition, % at 10 µM; HEK293 TRPC4/mu-opioid, membrane potential fluorescence;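 active = rise or fall in signal beyond 3 SD of buffer-only wells in both replicate plates, either sign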;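 also: integrated kinetic ratio of fluorescence range over baseline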
# HEK293 MPD ctr 2-1 = second check of TRPC6 inhibitor effects in parental HEK293 cells. AID 2779. hit rate 31% among 920. signal change vs control, % at 10 µM. parental HEK293 membrane potential dye fluorescence; maximal acetylcholine challenge after compound addition. shares compounds with TRPC6 inhibitor;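 active = membrane potential signal moving either way by over 3 SD of the maximum-effect control, in both duplicate plates, meaning non-specific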
# HEK293 MPD ctr-1 = parental HEK293 nonspecific activity of TRPC6 inhibitors. shares compounds with TRPC6 inhibitor. parental HEK293 membrane potential dye fluorescence. membrane potential signal change, % at 10 µM. hit rate 60% among 920. AID 2780;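 active = membrane potential signal shifting up or down by more than 3 SD of buffer-only wells, on both duplicate plates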
# HEK293 MPD ctr-2 = checks TRPC6 modulator effects in parental HEK293 cells. shares compounds with TRPC6 inhibitor. membrane potential dye fluorescence. membrane potential signal change, % at 10 µM. hit rate 51% among 2,400;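 active = membrane potential signal moves up or down beyond 5 SD from buffer-only wells, on both duplicate plates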
# HEK293 MPD ctr 2-2 = second check of TRPC6 modulator effects in parental HEK293 cells. inhibition, % at 10 µM. membrane potential dye fluorescence; after compound, maximal acetylcholine stimulation. shares compounds with TRPC6 inhibitor. hit rate 14% among 2,400. AID 488926;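 active = membrane potential signal drops by more than 5 SD from the mean control signal, in both duplicate plates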;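 also: plate controls were acetylcholine ECmax control wells for no effect and buffer only wells for full effect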
# TRPC4 ctr mod = tests whether TRPC6 modulators also affect mouse TRPC4. percent change from control (negative = decrease, positive = increase), % at 10 µM. AID 488927. HEK293 TRPC4/mu-opioid, membrane potential fluorescence. shares compounds with TRPC6 inhibitor. hit rate 69% among 2,400;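 active = membrane potential signal moved up or down beyond 5 SD of buffer control wells, in both duplicate plates, actives on both sides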;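 also: plate controls were assay buffer wells for no effect and DAMGO maximal-effect wells for full effect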
# TRPC4 ctr inh 2 = second check of whether TRPC6 modulators also affect mouse TRPC4 | hit rate 55% among 2,400 | inhibition, % at 10 µM | shares compounds with TRPC6 inhibitor | HEK293 TRPC4/mu-opioid, membrane potential dye fluorescence; stimulated with maximal-effect DAMGO | AID 488928;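 active = drop in membrane potential signal beyond 5 SD of the control wells in both duplicate plates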;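 also: TRPC4 counter screen for TRPC6 hits run under conditions tuned for TRPC6 not TRPC4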
# TRPC6 block conf = mouse TRPC6 inhibitor confirmation. inhibition, % at 10 µM. hit rate 43% among 3,300. HEK293-TRPC6, membrane potential dye, ACh-evoked depolarization. shares compounds with TRPC6 inhibitor;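 active = fluorescence ratio falls more than 5 SD below the full-stimulation control mean, in both duplicate runs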;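 also: integrated fluorescence ratio of peak minus minimum over baseline after agonist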
# TRPC6 act conf = mouse TRPC6 activator confirmation; HEK293-TRPC6 membrane potential dye fluorescence, FDSS; activation, % at 10 µM; hit rate 11% among 2,800; shares compounds with TRPC6 inhibitor;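 active = ratio signal rise beyond 5 SD above unstimulated control wells' mean, seen in both duplicate runs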;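 also: plate controls were buffer EC0 wells for no effect and acetylcholine ECmax response for full effect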
# An asterisk follows results filed as active; i = inactive; . = no result shown.
SMILES,Kir21 block,TRPC4 block,TRPC4 act,TRPC6 activator,TRPC6 inhibitor,TRPC4 PAM,HEK293 MPD ctr-2,HEK293 MPD ctr 2-2,TRPC4 ctr mod,TRPC4 ctr inh 2,TRPC6 block conf,TRPC6 act conf,others
CCc1nc(SCc2ccccn2)c2c(=O)n(C)c(=O)n(C)c2n1,0.29,i,i,i,i,i,.,.,.,.,.,.,
Cn1c(-c2ccc3c(c2)OCO3)cnc1NCc1ccc(Cl)cc1,-11*,i,i,i,-6.2*,i,i,i,i,76%*,48%*,i,
Cc1cc(C)n(-c2nc(NCCN(C)C)c3c4c(sc3n2)COC(C)(C)C4)n1,-1.1,i,i,i,-5.4*,i,i,i,-13%*,44%*,i,i,
CN(CCC#N)C(=O)c1cc2c(Cl)nc3ccccc3c2s1,0.41,i,i,i,i,i,.,.,.,.,.,.,
C=CC[n+]1c(/C=C/c2ccc(OC(C)=O)c(OC)c2)ccc2ccccc21,-0.06,i,i,i,-8*,i,-301%*,90%*,-57%*,65%*,64%*,i,
CN(C)c1ccc2c(c1)OC(N)=C(C#N)C2c1cccc(F)c1 (stereo unspecified),-0.41,i,56*,12*,i,i,413%*,i,30%*,45%*,i,44%*,
O=[N+]([O-])c1cc(S(=O)(=O)Nc2ccccc2)ccc1N1CCN(c2ccc(O)cc2)CC1,1.8,i,i,i,i,i,.,.,.,.,.,.,
CN1CCN(c2nc(-c3ccccn3)nc3ccccc23)CC1,0.4,i,i,i,-16*,i,-428%*,82%*,-70%*,72%*,74%*,i,
CCCCn1c2ccc(C)cc2c2nnc(SCCN3CCCCC3)nc21,-0.76,i,i,i,-5.8*,i,i,i,i,66%*,45%*,i,
CCN1CCN(C(=O)c2ccc(C)c(S(=O)(=O)Nc3cccc(C)c3)c2)CC1,-0.8,i,i,i,-5.8*,i,i,i,i,i,i,i,
Cc1ccc(NCc2nnc(SCCN3CCCCC3)n2CC2CCCO2)c(C)c1 (stereo unspecified),-0.52,i,i,i,-5.7*,i,i,i,16%*,35%*,41%*,i,
CC(C)Oc1ccc(C(CCN)C2CCCCC2)cc1 (stereo unspecified),-8.3*,i,i,i,-6.7*,i,.,.,.,.,i,i,TRPC4 spec 2=51%*;TRPC4 spec=i;HEK293 MPD ctr 2-1=i;HEK293 MPD ctr-1=i
CC1CCCN(C(=O)C(=O)c2cn(CC(=O)N3CCCCCC3)c3ccccc23)C1 (stereo unspecified),0,i,i,i,i,i,.,.,.,.,.,.,
CC1Sc2ccc(S(=O)(=O)CCC(=O)NC(C)c3ccccc3)cc2NC1=O (stereo unspecified),0.63,i,i,i,i,i,.,.,.,.,.,.,
Cc1cc(NCCN2CCOCC2)c2ccc3ccccc3c2n1,-2.2,i,i,i,-6.5*,i,-94%*,65%*,-26%*,70%*,57%*,i,
O=C(NC(=S)NNC(=O)c1cccs1)c1ccco1,-0.59,i,i,i,i,i,.,.,.,.,.,.,
CCCCCC1=CCC/C1=N\NC(=O)c1ccc2c(c1)OCO2,1.1,i,i,i,i,i,.,.,.,.,.,.,
Cc1ccc(OCCCCCN2CCOCC2)cc1,1.5,i,i,i,i,i,.,.,.,.,.,.,
COc1ccc(Nc2cc(C)nc3ccccc23)cc1,-4,-6*,i,i,-5.1*,i,-132%*,i,-21%*,48%*,i,i,
CC(=O)c1cccc(Nc2c3c(nc4ccccc24)CCC3)c1,-1.2,i,i,i,i,i,.,.,.,.,.,.,
CCC(=O)N1CCN(CCN=CC2=C(O)CC(C)(C)CC2=O)CC1,-0.03,i,i,i,i,i,.,.,.,.,.,.,
COc1ccccc1/C=C1\SC(=S)N(CCC(=O)N2CCN(C)CC2)C1=O,0.03,i,i,i,-5.3*,i,i,i,i,44%*,i,i,
O=C(CN(CC1CCCO1)C(=O)c1nsc(Cl)c1Cl)NC1CCCC1 (stereo unspecified),1.9,i,i,i,i,i,.,.,.,.,.,.,
CN(C)CCOC1c2ccccc2C=Cc2ccccc21,-0.5,i,i,i,-5.5*,i,124%*,84%*,22%*,42%*,68%*,.,
CCCCn1c(N)c(N(CCOC)C(=O)COC(=O)COc2c(C)cc(C)cc2C)c(=O)[nH]c1=O,0.75,i,i,i,i,i,.,.,.,.,.,.,
Cc1oc(-c2ccc(Cl)cc2)nc1CN1CCC(C(=O)N2CCc3ccccc3C2)CC1,-1.8,i,i,14*,i,15*,202%*,i,32%*,62%*,i,80%*,

# Bioassay records: PubChem, Johns Hopkins Ion Channel Center
